The source made the active and inactive calls. No cut-off for these calls is given here.
Legend:
Neutrophil elastase [1] = target: T1, Neutrophil elastase (Homo sapiens, UniProt P08246); assay: In vitro inhibitory activity against human neutrophil elastase was determined at a dose of 45 mg/kg; assay type: organism-based; parameters: dose 45 mg/kg
T1 sequence (P08246 whole entry): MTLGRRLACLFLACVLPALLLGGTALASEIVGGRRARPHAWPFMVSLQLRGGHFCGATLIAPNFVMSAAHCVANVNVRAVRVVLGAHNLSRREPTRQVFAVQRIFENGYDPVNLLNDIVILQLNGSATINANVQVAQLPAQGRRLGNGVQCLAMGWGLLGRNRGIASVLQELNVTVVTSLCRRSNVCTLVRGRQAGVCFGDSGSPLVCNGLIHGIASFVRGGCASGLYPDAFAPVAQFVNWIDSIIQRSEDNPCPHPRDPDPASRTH

[2] = Inhibition of HNE-induced pulmonary hemorrhage when the compound was administered before 30 or 45 min at the dose of 50 mg/kg; not orally active; assay type: functional, organism-based; parameters: dose 50 mg/kg
Rattus norvegicus [3] = assay: In vivo inhibitory activity against HNE-induced pulmonary hemorrhage was determined in rats after oral administration of 45 mg/kg; assay type: functional
Method in brief: (§1)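 Rats were dosed orally 45 min before intratracheal instillation of 100 μg HNE. After 1 h, lungs were lavaged with saline, and BAL hemoglobin was measured spectrophotometrically (536–546 nm) against a Hgb standard curve. Percent inhibition was calculated versus vehicle-treated controls, 5–10 rats per group, as mean ± SEM, with one-way ANOVA and Dunnett's test (p ≤ 0.05).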

Rattus norvegicus [4] = assay: In vivo inhibitory activity against HNE-induced pulmonary hemorrhage was determined in rats after oral administration of 50 mg/kg; assay type: functional; method in brief: as §1
[5] = Inhibition of HNE-induced pulmonary hemorrhage when the compound was administered before 30 or 45 min at the dose of 50 mg/kg; Not orally active; assay type: functional, organism-based; parameters: dose 50 mg/kg
Neutrophil elastase [6] = target: T1, Neutrophil elastase; assay: In vitro inhibitory activity against human neutrophil elastase […]; parameters: dose 50 mg/kg
Neutrophil elastase [7] = target: T1, Neutrophil elastase; assay: In vitro inhibitory activity against human neutrophil elastase was determined at a dose of 100 mg/kg; assay type: organism-based; parameters: dose 100 mg/kg
Rattus norvegicus [8] = assay: In vivo inhibitory activity against HNE-induced pulmonary hemorrhage was determined in rats after oral administration of 100 mg/kg; assay type: functional; method in brief: as §1
Cricetinae gen. sp. = assay: In vivo inhibitory activity against HNE-induced pulmonary hemorrhage was determined in hamsters after oral administration of 25 mg/kg; assay type: functional
Method in brief: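 Hamsters were dosed orally 30 min (one case 15 min) before intratracheal instillation of 20 or 10 μg HNE. After 1 h, lungs were lavaged with saline, and BAL hemoglobin was read at 536–546 nm against a Hgb standard curve. Inhibition was calculated versus vehicle controls, 6–19 hamsters per group, as mean ± SEM, with ANOVA and Dunnett's test (p ≤ 0.05).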

[9] = Inhibition of HNE-induced pulmonary hemorrhage when the compound was administered before 30 or 45 min at the dose of 50 mg/kg; orally active; assay type: functional, organism-based; parameters: dose 50 mg/kg
Neutrophil elastase [10] = target: T1, Neutrophil elastase; assay: In vitro inhibitory activity against human neutrophil elastase
Method in brief: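 HNE was partially purified from human purulent sputum and assayed with MeO-Suc-Ala-Ala-Pro-Val-p-nitroanilide; the assay contained 10% v/v DMSO. Ki was found either from a double-reciprocal plot (four substrate × three inhibitor concentrations) or, assuming competitive inhibition, from three inhibitor concentrations at 0.2 mM substrate (≈Km) using v0/vi = 1 + [I]/Ki,app and Ki = Ki,app/(1 + [S]/Km). Inhibitor was 5–100-fold over enzyme, with no hydration correction.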

[11] = Half life determined from epimerization data at 37 degree C in human blood plasma; assay type: ADME, organism-based
Method in brief: (§2)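 The L-L-L or L-L-D diastereomer was held at 37 °C in human blood serum (three individual donors) or human plasma, with a sealed D2O capillary inserted into the NMR tube for lock. Epimerization was followed by 19F NMR spectra, and the half-life was taken from these spectra.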

[12] = Half life determined from epimerization data at 37 degree C in human blood serum 2; assay type: ADME, organism-based, Plasma; method in brief: as §2
[13] = Half life determined from epimerization data at 37 degree C in human blood serum 3; assay type: ADME, organism-based, Plasma; method in brief: as §2
Pepsin A (Sus scrofa) = Pepsin A (Sus scrofa) (UniProt P00791); assay: Tested for the ability to inhibit pepsin at 0.2 mM
Pepsin A (Sus scrofa), sequence (P00791 60-385 limits assumed): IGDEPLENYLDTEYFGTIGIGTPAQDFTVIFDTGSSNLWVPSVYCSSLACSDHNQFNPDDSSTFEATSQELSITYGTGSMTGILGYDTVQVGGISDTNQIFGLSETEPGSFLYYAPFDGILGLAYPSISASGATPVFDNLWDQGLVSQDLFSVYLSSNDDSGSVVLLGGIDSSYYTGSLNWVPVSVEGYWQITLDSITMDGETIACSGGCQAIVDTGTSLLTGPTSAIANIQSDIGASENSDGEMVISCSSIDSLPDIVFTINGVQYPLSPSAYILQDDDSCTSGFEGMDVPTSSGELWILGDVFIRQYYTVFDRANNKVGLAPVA

Prothrombin (Bos taurus) = Prothrombin (Bos taurus) (UniProt P00735); assay: Tested for the ability to inhibit bovine thrombin at 0.5 mM
[14] = target: T2, Cathepsin G (Homo sapiens) (UniProt P08311); assay: Tested for the ability to inhibit human neutrophil cathepsin G at 0.5 mM
T2 sequence (whole entry): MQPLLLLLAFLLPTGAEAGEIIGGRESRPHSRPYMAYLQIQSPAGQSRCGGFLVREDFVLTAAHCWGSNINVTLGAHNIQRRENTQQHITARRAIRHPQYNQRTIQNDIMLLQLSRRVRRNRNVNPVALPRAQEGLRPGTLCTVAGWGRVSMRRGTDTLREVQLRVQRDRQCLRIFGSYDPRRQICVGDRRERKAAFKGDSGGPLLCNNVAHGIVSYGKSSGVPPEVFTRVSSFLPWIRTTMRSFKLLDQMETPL

Cathepsin B (Bos taurus) = Cathepsin B (Bos taurus) (UniProt P07688); assay: Tested for the ability to inhibit bovine liver cathepsin B at 0.5 mM
[15] = target: T3, Neprilysin (Rattus norvegicus) (UniProt P07861); assay: Tested for the ability to inhibit rat kidney enkephalinase at 0.5 mM
T3 sequence (whole entry): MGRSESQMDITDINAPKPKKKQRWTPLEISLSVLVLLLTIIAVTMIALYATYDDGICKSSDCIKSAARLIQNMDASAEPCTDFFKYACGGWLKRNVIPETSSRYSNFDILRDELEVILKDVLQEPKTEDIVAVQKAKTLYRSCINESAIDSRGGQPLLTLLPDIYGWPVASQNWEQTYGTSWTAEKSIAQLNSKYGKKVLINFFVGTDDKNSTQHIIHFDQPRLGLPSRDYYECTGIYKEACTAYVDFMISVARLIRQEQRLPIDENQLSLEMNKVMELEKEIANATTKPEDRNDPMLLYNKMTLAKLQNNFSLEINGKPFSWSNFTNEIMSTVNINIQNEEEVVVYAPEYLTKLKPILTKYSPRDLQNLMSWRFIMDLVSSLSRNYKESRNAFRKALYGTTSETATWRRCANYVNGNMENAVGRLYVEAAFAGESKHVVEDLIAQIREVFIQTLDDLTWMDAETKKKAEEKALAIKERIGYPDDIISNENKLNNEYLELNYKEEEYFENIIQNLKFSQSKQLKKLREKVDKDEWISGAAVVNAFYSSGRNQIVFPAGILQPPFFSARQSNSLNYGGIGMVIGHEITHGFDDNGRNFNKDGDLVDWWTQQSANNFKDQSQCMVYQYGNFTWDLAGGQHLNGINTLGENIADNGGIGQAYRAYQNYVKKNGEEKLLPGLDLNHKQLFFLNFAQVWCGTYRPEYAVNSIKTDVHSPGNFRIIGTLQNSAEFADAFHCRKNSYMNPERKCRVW

[16] = Half life determined from epimerization data at 25 degree C in buffered saline
[17] = Half life determined from epimerization data at 25 degree C in Tween 20 (81 mM); conditions: Tween 20 solution (81 mM)
Neutrophil elastase [18] = target: T1, Neutrophil elastase; assay: In vitro inhibitory activity against human neutrophil elastase was determined at a dose of 25 mg/kg; assay type: organism-based; parameters: dose 25 mg/kg
Rattus norvegicus [19] = assay: In vivo inhibitory activity against HNE-induced pulmonary hemorrhage was determined in rats after oral administration of 25 mg/kg; assay type: functional; method in brief: as §1

CC(C)[C@H](NC(=O)c1ccco1)C(=O)N1CCC[C@H]1C(=O)N[C@H](C(=O)C(F)(F)C(F)(F)F)C(C)C
Ki (Neutrophil elastase [1]): 190 nM
Oral activity [2]: inactive
inhibition in vivo at 45 mg/kg (Rattus norvegicus [3]): 44%

CC(C)C(NC(=O)[C@@H]1CCCN1C(=O)[C@@H](NC(=O)c1ccc(NC(=O)N2CCOCC2)cc1)C(C)C)C(=O)C(F)(F)C(F)(F)F (some centres undefined)
inhibition in vivo at 50 mg/kg (Rattus norvegicus [4]): 26%
Oral activity [5]: inactive
Ki (Neutrophil elastase [6]): 43 nM

CC(C)C(NC(=O)[C@@H]1CCCN1C(=O)[C@@H](NC(=O)c1ccc(C(=O)NS(=O)(=O)c2ccc(Cl)cc2)cc1)C(C)C)C(=O)C(F)(F)C(F)(F)F (some centres undefined)
Ki (Neutrophil elastase [7]): 7 nM
inhibition in vivo at 100 mg/kg (Rattus norvegicus [8]): -30%
Oral activity [5]: inactive

CC(C)C(NC(=O)[C@@H]1CCCN1C(=O)[C@@H](NC(=O)c1ccc(C(=O)N2CCOCC2)nc1)C(C)C)C(=O)C(F)(F)C(F)(F)F (some centres undefined)
inhibition in vivo at 25 mg/kg (Cricetinae gen. sp.): 61%

CC(C)C(NC(=O)[C@@H]1CCCN1C(=O)[C@@H](NC(=O)CCc1cccnc1)C(C)C)C(=O)C(F)(F)C(F)(F)F (some centres undefined)
inhibition in vivo at 25 mg/kg (Cricetinae gen. sp.): 67%
Oral activity [9]: Active

CC(C)C(NC(=O)[C@@H]1CCCN1C(=O)[C@@H](NC(=O)C(C(=O)N1CCOCC1)C(C)C)C(C)C)C(=O)C(F)(F)C(F)(F)F (some centres undefined)
inhibition in vivo at 25 mg/kg (Cricetinae gen. sp.): 70%
Oral activity [9]: Active

CC(C)C(NC(=O)[C@@H]1CCCN1C(=O)[C@@H](NC(=O)C1CCOCC1)C(C)C)C(=O)C(F)(F)C(F)(F)F (some centres undefined)
inhibition in vivo at 50 mg/kg (Rattus norvegicus [4]): 71%
Oral activity [9]: Active
Ki (Neutrophil elastase [6]): 59 nM

CC(C)[C@H](NC(=O)CN1CCOCC1)C(=O)N1CCC[C@H]1C(=O)N[C@H](C(=O)C(F)(F)C(F)(F)F)C(C)C
inhibition in vivo at 50 mg/kg (Rattus norvegicus [4]): 77%
Oral activity [9]: Active
Ki (Neutrophil elastase [6]): 60 nM

CC(C)[C@H](NC(=O)N(C)C)C(=O)N1CCC[C@H]1C(=O)N[C@H](C(=O)C(F)(F)C(F)(F)F)C(C)C
Ki (Neutrophil elastase [10]): 261 nM
inhibition in vivo at 50 mg/kg (Rattus norvegicus [4]): 70%
Oral activity [9]: Active

CC(C)C(NC(=O)[C@@H]1CCCN1C(=O)[C@@H](NC(=O)c1ccc(C(=O)N2CCOCC2)cc1)C(C)C)C(=O)C(F)(F)C(F)(F)F (some centres undefined)
half-life [11]: 30 min
half-life [12]: 30 min
half-life [13]: 30 min
inhibition in vivo at 25 mg/kg (Cricetinae gen. sp.): 74%
inhibition (Pepsin A (Sus scrofa)): 40%
inhibition in vivo at 50 mg/kg (Rattus norvegicus [4]): 69%
inhibition (Prothrombin (Bos taurus)): < 5%
Oral activity [9]: Active
Ki (Neutrophil elastase [6]): 25 nM
inhibition [14]: 15%
inhibition (Cathepsin B (Bos taurus)): < 5%
inhibition [15]: < 5%
half-life [16]: > 200 h
half-life [17]: 70 min

CC(C)C(NC(=O)[C@@H]1CCCN1C(=O)[C@@H](NC(=O)c1ccc(S(=O)(=O)N2CCOCC2)cc1)C(C)C)C(=O)C(F)(F)C(F)(F)F (some centres undefined)
inhibition in vivo at 25 mg/kg (Cricetinae gen. sp.): 30%
Oral activity [5]: inactive

CC(C)C(NC(=O)[C@@H]1CCCN1C(=O)[C@@H](NC(=O)N1CCOCC1)C(C)C)C(=O)C(F)(F)C(F)(F)F (some centres undefined)
inhibition in vivo at 25 mg/kg (Cricetinae gen. sp.): 69%
inhibition in vivo at 50 mg/kg (Rattus norvegicus [4]): 69%
Oral activity [9]: Active
Ki (Neutrophil elastase [6]): 170 nM

CC(C)C(NC(=O)[C@@H]1CCCN1C(=O)[C@@H](NC(=O)CC(=O)N1CCOCC1)C(C)C)C(=O)C(F)(F)C(F)(F)F (some centres undefined)
Ki (Neutrophil elastase [18]): 70 nM
inhibition in vivo at 25 mg/kg (Rattus norvegicus [19]): 41%

CC(C)C(NC(=O)[C@@H]1CCCN1C(=O)[C@@H](NC(=O)c1ccc(C(=O)N2CCN(C(=O)N3CCOCC3)CC2)cc1)C(C)C)C(=O)C(F)(F)C(F)(F)F (some centres undefined)
inhibition in vivo at 25 mg/kg (Cricetinae gen. sp.): 31%
Oral activity [5]: inactive

CC(C)C(NC(=O)[C@@H]1CCCN1C(=O)[C@@H](NC(=O)c1ccc(C(=O)O)cc1)C(C)C)C(=O)C(F)(F)C(F)(F)F (some centres undefined)
inhibition in vivo at 25 mg/kg (Cricetinae gen. sp.): -3%
Oral activity [5]: inactive

— ChEMBL document CHEMBL1127308, “Inhibition of human neutrophil elastase with peptidyl electrophilic ketones. 2. Orally active PG-Val-Pro-Val pentafluoroethyl ketones” (J Med Chem, 1994)
